Assay results gathered from unrelated publications.
Lines come from different studies, so protocols differ.
Target: Ephrin type-A receptor 2 (EPHA2, Homo sapiens, UniProt P29317)

`CCCOc1ccc(OC)c(F)c1C(=O)c1ccc(C(=O)N[C@@H]2CNC[C@H]2NC(=O)c2ccc3[nH]ncc3c2)cc1` has a remaining activity of 69% (enzyme activity; inhibitor; 10 µM).
`CC1=C(C#N)[C@@H](c2ccc3[nH]nc(C)c3c2)C(C#N)=C(c2ccc(Cl)cc2)N1` has a remaining binding of 100% (cell-free assay; competition with immobilised ligand; 1 µM).
`CCN(CC)CCNC(=O)c1c(C)[nH]c(/C=C2\C(=O)Nc3ccc(F)cc32)c1C` has an inhibition of -12% (enzyme activity; inhibitor; 0.3 µM).
`O=C1NC(c2ccccn2)Sc2ccccc21` (stereo not drawn) gave a remaining binding of 100% (cell-free assay; competition with immobilised ligand; 1 µM).
With `Nc1nc(Nc2ccccc2)sc1C(=O)c1c(F)cccc1F` the remaining activity was 71% (enzyme activity; inhibitor; 10 µM).
With `CN(c1ncccc1CNc1nc(Nc2ccc3c(c2)CC(=O)N3)ncc1C(F)(F)F)S(C)(=O)=O` the inhibition was 29.7% (enzyme activity; inhibitor; 1 µM).
`COc1cc2nccc(Oc3ccc(NC(=O)Nc4ccc(F)cc4F)c(F)c3)c2cc1OC` gave a ΔTm of 5 to 10 °C (thermal stability; DSF; 10 µM).
The inhibition of `CNC(=O)c1cc(Oc2ccc(NC(=O)Nc3ccc(Cl)c(C(F)(F)F)c3)cc2)ccn1` is reported as 96% (enzyme activity; inhibitor; 10 µM).
For `CC(C)(C)c1nc2c(s1)c1nc(N)ncc1c1ccc(NS(=O)(=O)c3c(F)cccc3F)c(F)c12`, the remaining activity was 109% (enzyme activity; inhibitor; radiometric; 1 µM).
With `Cn1c(=O)n(-c2ccc(C(C)(C)C#N)cc2)c2c3cc(-c4cnc5ccccc5c4)ccc3ncc21` the remaining activity was 110% (enzyme activity; inhibitor; 10 µM).
With `O=C1NC(=O)c2cc(Nc3ccc(F)cc3)c(Nc3ccc(F)cc3)cc21` the remaining signal was 94.3% (cell-free assay; 0.5 µM).
With `Cc1nccc(COC(=O)N2C[C@@H]3[C@@H](CNC(=O)c4ccc5[nH]nnc5c4)[C@@H]3C2)n1` the remaining binding was 92% (cell-free assay; competition with immobilised ligand; 1 µM).
For `COc1cc(/C=C/C(=O)CC(=O)/C=C/c2ccc(O)c(OC)c2)ccc1O`, the activity vs control was 104% (enzyme activity; inhibitor; 1 µM).
`CC(C)(C)C(=O)c1sc(NC2CCCCC2)nc1N` gave a remaining activity of 106% (enzyme activity; inhibitor; 10 µM).
For `CCCS(=O)(=O)Nc1ccc(F)c(C(=O)c2c[nH]c3ncc(-c4ccc(Cl)cc4)cc23)c1F`, the inhibition was under 10% (enzyme activity; inhibitor; 1 µM).
`N#CCCc1ccc2c(c1)-c1[nH]c3ccc([N+](=O)[O-])cc3c1CC(=O)N2` has a remaining signal of 93.6% (cell-free assay; 0.5 µM).
For `Cc1sc(C(=O)NC2COC2)cc1-n1cc(NC(=O)Nc2c(F)cccc2Cl)cn1`, the remaining activity was 102% (enzyme activity; inhibitor; 10 µM).
With `CN(c1ccnc(CNc2nc(Nc3ccc4c(c3)CC(=O)N4)ncc2C(F)(F)F)n1)S(C)(=O)=O` the remaining binding was 80% (cell-free assay; competition with immobilised ligand; 1 µM).
`COc1cc(Nc2cnc(C#N)c(O[C@H](C)CN(C)C)n2)ncc1-c1cnn(C)c1` has a remaining activity of 24% (enzyme activity; inhibitor; radiometric; 10 µM).
`CC/C(=N\NC(=O)NCc1cccc(O)c1)c1ccc(O)c(C)c1O` gave an inhibition of 3.9% (enzyme activity; inhibitor; 0.1 µM).
With `COc1cc2ncnc(Nc3ccc(Oc4ccccc4)cc3C)c2cc1OC` the inhibition was 2% (enzyme activity; inhibitor; 1 µM).
For `O=C(N1CCS(=O)(=O)CC1)N1C[C@H](c2ccc(OC(F)(F)F)cc2)C[C@H](c2nc(C3CC3)no2)C1`, the remaining binding was 100% (cell-free assay; competition with immobilised ligand; 1 µM).
For `O=C(CSc1nc2nccnc2c(=O)n1CCc1ccccc1)Nc1nccs1`, the inhibition was 8% (enzyme activity; inhibitor; 10 µM).
`O=C(Nc1ccc(Oc2ccc(F)cc2)cc1)N1CCc2ncccc2[C@H]1c1ccc(F)cc1` gave a remaining binding of 100% (cell-free assay; competition with immobilised ligand; 1 µM).
With `C[C@@H]1CCN(C(=O)CC#N)C[C@@H]1N(C)c1ncnc2[nH]ccc12` the remaining signal was 95.8% (cell-free assay; 0.5 µM).
With `C[C@@H]1CN(c2cc(-c3nn(C)c4ccc(OC5(C)CC5)cc34)ncn2)C[C@H](C)O1` the remaining binding was 100% (cell-free assay; competition with immobilised ligand; 1 µM).
With `Cc1ccc(Nc2nccc(N(C)c3ccc4c(C)n(C)nc4c3)n2)cc1S(N)(=O)=O` the inhibition was 43% (enzyme activity; inhibitor; 10 µM).
With `Cc1ccc(C(=O)NCc2ccsc2)cc1C#Cc1cn(C(C)C)c2ncnc(N)c12` the activity vs control was 2% (enzyme activity; inhibitor; 1 µM).
`CCc1ccccc1C(=O)Nc1n[nH]c2c(C)c(F)c(C3C(C#N)=C(C)N(C)C(C)=C3C#N)cc12` has a remaining binding of 61% (cell-free assay; competition with immobilised ligand; 1 µM).
The remaining signal of `Cc1ccc(C(=O)Nc2ccc(CN3CCN(C)CC3)c(C(F)(F)F)c2)cc1C#Cc1cnc2cccnn12` is reported as 8.9% (cell-free assay; 23.5 nM).
